# Results collected from several papers.
# Compare with care: the assays were run in different laboratories. pIC50: −log10 of the molar value.
# Effect on: cell growth or viability
SMILES,cell line,test,setting,quantity,value
OCc1ccc(-c2nn(Cc3cccc(Cl)c3)c3ccccc23)o1,RBE,ATP luminescence,,pIC50,5.85
COc1ccc2c(-c3ncc(-c4ccccc4)o3)nn(Cc3ccccc3)c2c1,human Fibroblast,,48 h,pIC50,4.05
OC1CCN(c2ccc(/C=N/NC(=S)Nc3ccc(Cl)cc3)cc2)CC1,BEAS-2B,MTT,24 h,pIC50,4.86
C/C(=N\C1CCCCC1/N=C(\C)c1c(O)c2ccccc2oc1=O)c1c(O)c2ccccc2oc1=O (centres unmarked),BEAS-2B,MTT,48 h,pIC50,5.26
OCc1ccc(N2CCc3cccc(F)c3C2)cc1Cl,RBE,ATP luminescence,,pIC50,> 6.70
COc1cc(C2C3=C(COC3=O)N(CCO)c3cc4c(cc32)CCC4)cc(OC)c1OC (centres unmarked),MDA-MB-468,ATP luminescence,48 h,pIC50,7.00
c1ccc(-c2noc(-c3nn(Cc4ccncc4)c4ccccc34)n2)cc1,human Fibroblast,,48 h,pIC50,4.29
OC1CCN(c2ccc(/C=N/NC(=S)NCc3ccc(Cl)cc3)cc2)CC1,BEAS-2B,MTT,24 h,pIC50,4.87
Cc1nc2ccc(-c3ccc(F)cc3)cc2c(O)c1C(=O)O,MDA-MB-468,MTT,48 h,pIC50,≤ 4.00
COc1ccc(NC(=S)N/N=C/c2ccc(N3CCC(O)CC3)cc2)cc1,BEAS-2B,MTT,24 h,pIC50,4.76
FC(F)(F)c1ccc(-c2nnc(-c3nn(Cc4ccc(Cl)cc4Cl)c4ccccc34)o2)cc1,human Fibroblast,,48 h,pIC50,4.00
CNCc1ccc(-c2nn(Cc3ccccc3)c3ccccc23)o1,RBE,ATP luminescence,,pIC50,4.67
COc1cccc2c1C(=O)c1c(O)c3c(c(O)c1C2=O)C[C@@](O)(C(=O)CO)C[C@@H]3O[C@H]1C[C@H](N)[C@H](O)[C@H](C)O1,SGC-7901,,96 h,pIC50,6.59
CNC(=O)c1cc(Oc2ccc(NC(=O)Nc3ccc(Cl)c(C(F)(F)F)c3)cc2)ccn1,BEAS-2B,MTT,24 h,pIC50,4.80
CCOC(=O)c1c(C)nc2ccc(-c3cccc(F)c3)cc2c1O,MDA-MB-468,MTT,48 h,pIC50,5.40
C/C(=N\CCNCC/N=C(\C)c1c(O)c2ccccc2oc1=O)c1c(O)c2ccccc2oc1=O,BEAS-2B,MTT,48 h,pIC50,4.88
OCc1ccc(-c2nn(Cc3cccnc3)c3cccnc23)o1,RBE,ATP luminescence,,pIC50,5.30
c1ccc(Cc2nnc(-c3nn(Cc4ccccc4)c4ccccc34)o2)cc1,human Fibroblast,,48 h,pIC50,3.20
COc1ccc(Cn2nc(-c3ccc(CO)o3)c3ccccc32)cc1,RBE,ATP luminescence,,pIC50,5.95
CN1CCC(NC2CCc3[nH]c4c(C(N)=O)ccc(-c5ccccc5Cl)c4c3C2)CC1 (centres unmarked),SGC-7901,,96 h,pIC50,7.76
COc1cc(Cn2nc(-c3ccc(CO)o3)c3ccccc32)ccn1,RBE,ATP luminescence,,pIC50,6.42
Fc1ccc2c(-c3nnc(Cc4ccccc4)[nH]3)nn(Cc3ccc(Cl)cc3Cl)c2c1,human Fibroblast,,48 h,pIC50,3.23
Cc1nc2ccc(-c3ccc(OCc4ccccc4)c(F)c3)cc2c(O)c1C(=O)O,MDA-MB-468,MTT,48 h,pIC50,≤ 4.00
OCn1ccnc1,BEAS-2B,MTT,24 h,pIC50,< 3.10
CC(=O)N1CCC(Nc2cc(C(=O)NC[C@H](O)CN3CCc4ccccc4C3)ncn2)CC1,MDA-MB-435S,CCK-8,72 h,pIC50,< 4.00
CC(C)CNC(=S)N/N=C/c1ccc(N2CCC(O)CC2)cc1,BEAS-2B,MTT,24 h,pIC50,4.97
Cc1noc(-c2nn(Cc3ccc(Cl)cc3Cl)c3ccccc23)n1,human Fibroblast,,48 h,pIC50,3.83
COc1cccc2c1C(=O)c1c(O)c3c(c(O)c1C2=O)C[C@@](O)(C(=O)CO)C[C@@H]3O[C@H]1C[C@H](N)[C@H](O)[C@H](C)O1,BEAS-2B,MTT,48 h,pIC50,5.39
CCOC(=O)c1c(C)nc2ccc(-c3ccc(F)cc3F)cc2c1O,MDA-MB-468,MTT,48 h,pIC50,5.10
Fc1ccc2c(-c3nnc(Cc4ccccc4)s3)nn(Cc3ccccc3)c2c1,human Fibroblast,,48 h,pIC50,3.22
CC(=O)ON=C1C=CC(=C(C#N)c2ccccc2)C=C1,human Fibroblast,MTT,48 h,IC50,20.3 µg/mL
Cc1ccc(Cn2nc(-c3ccc(CO)o3)c3ccccc32)cc1,RBE,ATP luminescence,,pIC50,5.77
Cc1nc2ccc(-c3ccc(F)c(F)c3)cc2c(O)c1C(=O)O,MDA-MB-468,MTT,48 h,pIC50,≤ 4.00
Fc1ccc2c(-c3ncc(-c4ccccc4)o3)nn(Cc3ccccc3)c2c1,human Fibroblast,,48 h,pIC50,3.70
CC(O)c1ccc(-c2nn(Cc3ccccc3)c3ccccc23)o1 (centres unmarked),RBE,ATP luminescence,,pIC50,5.16
